From ChEMBL document CHEMBL1155504, “Synthesis of 4-[(diethylamino)methyl]-phenol derivatives as novel cholinesterase inhibitors with selectivity towards butyrylcholinesterase” (Bioorg Med Chem Lett, 2010)
pIC50: −log10 of the molar value. Active and inactive are the calls of the source. No cut-off for these calls is given here.

Experiments:
[1] = biological target: Acetylcholinesterase (Electrophorus electricus, UniProt O42275); assay: Inhibition of electric eel AChE after 15 mins by Ellman's method
[2] = biological target: Cholinesterase (Equus caballus, UniProt P81908); assay: Inhibition of horse serum BChE after 15 mins by Ellman's method
[3] = Selectivity ratio of IC50 for electric eel AChE to IC50 for horse serum BChE
Method in brief: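 Ellman assay for each enzyme: enzyme, DTNB and test compound in 0.1 M potassium phosphate buffer, pH 8.0, pre-incubated 15 min at 37 °C. Started with ATC (AChE) or BTC (BChE) and read at 412 nm for 1 min. Five compound concentrations, each in triplicate; DMSO reference, enzyme-free blank. Ratio taken from the two IC50 values.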

[4] = biological target: Acetylcholinesterase (Electrophorus electricus) (UniProt O42275); assay: Mixed-type inhibition of electric eel AChE at 50 to 100 nM by Lineweaver-Burke plot analysis
Method in brief: (§1)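 Ellman assay: enzyme, DTNB and inhibitor in 0.1 M potassium phosphate buffer, pH 8.0, pre-incubated 15 min at 37 °C. Reaction started with acetylthiocholine at 100–400 (unit unclear) and followed by absorbance at 412 nm. Inhibitor absent or at two levels. Inhibition type assigned from Lineweaver–Burk plots (1/V versus 1/[S]).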

[5] = biological target: Cholinesterase (Equus caballus) (UniProt P81908); assay: Mixed-type inhibition of horse serum BChE at 10 to 20 nM by Lineweaver-Burke plot analysis
Method in brief: as §1, with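 “butyrylthiocholine” for “acetylthiocholine”, “100–500” for “100–400”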

Chain of Cholinesterase (P81908 whole entry): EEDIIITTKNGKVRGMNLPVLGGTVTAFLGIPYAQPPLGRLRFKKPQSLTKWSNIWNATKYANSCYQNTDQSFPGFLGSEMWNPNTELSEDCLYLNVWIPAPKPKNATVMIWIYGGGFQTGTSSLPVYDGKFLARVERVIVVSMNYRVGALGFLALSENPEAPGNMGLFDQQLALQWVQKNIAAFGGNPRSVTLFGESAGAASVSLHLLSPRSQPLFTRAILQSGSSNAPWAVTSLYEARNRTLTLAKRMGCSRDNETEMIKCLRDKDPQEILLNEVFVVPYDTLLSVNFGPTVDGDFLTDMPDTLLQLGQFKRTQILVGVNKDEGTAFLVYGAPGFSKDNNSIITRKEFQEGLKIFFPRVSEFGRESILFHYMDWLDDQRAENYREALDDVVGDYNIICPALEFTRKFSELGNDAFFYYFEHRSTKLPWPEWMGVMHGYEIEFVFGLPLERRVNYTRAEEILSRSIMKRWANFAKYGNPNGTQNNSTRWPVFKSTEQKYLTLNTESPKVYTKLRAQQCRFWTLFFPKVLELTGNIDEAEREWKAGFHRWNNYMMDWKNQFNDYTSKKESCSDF
Chain of Acetylcholinesterase (O42275 whole entry): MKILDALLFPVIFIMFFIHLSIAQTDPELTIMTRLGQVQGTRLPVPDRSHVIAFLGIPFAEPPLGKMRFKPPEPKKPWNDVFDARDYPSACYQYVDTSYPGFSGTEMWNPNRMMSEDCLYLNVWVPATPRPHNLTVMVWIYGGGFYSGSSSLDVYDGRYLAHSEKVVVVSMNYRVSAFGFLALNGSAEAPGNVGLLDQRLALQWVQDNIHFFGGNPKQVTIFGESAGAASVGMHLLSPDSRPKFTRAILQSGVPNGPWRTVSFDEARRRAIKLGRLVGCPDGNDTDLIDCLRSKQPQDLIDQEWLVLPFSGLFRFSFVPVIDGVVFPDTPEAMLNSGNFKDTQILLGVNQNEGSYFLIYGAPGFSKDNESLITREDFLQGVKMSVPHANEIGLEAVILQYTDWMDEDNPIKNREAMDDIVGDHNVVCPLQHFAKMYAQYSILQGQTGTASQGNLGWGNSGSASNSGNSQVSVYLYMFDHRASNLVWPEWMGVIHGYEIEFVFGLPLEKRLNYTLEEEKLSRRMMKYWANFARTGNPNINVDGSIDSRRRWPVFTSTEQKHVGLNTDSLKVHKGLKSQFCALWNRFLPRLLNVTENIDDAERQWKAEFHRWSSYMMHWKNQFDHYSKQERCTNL
Chain of Cholinesterase (Equus caballus) (P81908 whole entry): as the sequence (P81908 whole entry) above
Chain of Acetylcholinesterase (Electrophorus electricus) (O42275 24-633 limits assumed): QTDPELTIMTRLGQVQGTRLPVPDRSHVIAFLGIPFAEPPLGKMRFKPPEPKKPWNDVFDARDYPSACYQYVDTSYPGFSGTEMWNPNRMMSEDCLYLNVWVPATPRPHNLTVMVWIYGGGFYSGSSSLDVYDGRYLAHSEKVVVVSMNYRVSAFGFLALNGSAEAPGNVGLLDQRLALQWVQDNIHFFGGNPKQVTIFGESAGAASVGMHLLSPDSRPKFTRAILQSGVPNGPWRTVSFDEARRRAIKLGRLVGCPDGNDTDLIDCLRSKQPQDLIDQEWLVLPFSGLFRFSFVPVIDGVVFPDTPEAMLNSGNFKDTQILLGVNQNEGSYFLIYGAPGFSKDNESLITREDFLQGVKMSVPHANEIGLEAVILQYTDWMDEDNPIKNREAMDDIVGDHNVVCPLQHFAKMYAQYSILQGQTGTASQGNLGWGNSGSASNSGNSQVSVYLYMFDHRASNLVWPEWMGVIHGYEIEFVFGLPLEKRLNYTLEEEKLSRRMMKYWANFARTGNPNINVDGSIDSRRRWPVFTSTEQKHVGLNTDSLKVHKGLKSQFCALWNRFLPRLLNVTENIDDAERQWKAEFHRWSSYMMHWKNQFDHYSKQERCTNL

CCN(CC)CCCCOc1ccc(CN(CC)CC)cc1
pIC50 [1]: 4.97
pIC50 [2]: 5.56
Ratio IC50 [3]: 3.87

CCN(CC)Cc1ccc(OCCCCCCN2CCN(C)CC2)cc1
pIC50 [1]: 5.74
pIC50 [2]: 5.42
Ratio IC50 [3]: 0.48

CCCCN(CCCC)CCCCCCCCCCOc1ccc(CN(CC)CC)cc1
pIC50 [1]: 6.59
pIC50 [2]: 7.82
Ratio IC50 [3]: 16.5

CCN1CCN(CCCCCCCCCCOc2ccc(CN(CC)CC)cc2)CC1
pIC50 [1]: 6.24
pIC50 [2]: 6.72
Ratio IC50 [3]: 3.1

CCN(CC)CCCCCCCCCCOc1ccc(CN(CC)CC)cc1
pIC50 [1]: 6.51
pIC50 [2]: 7.57
Ratio IC50 [3]: 11.3

CCCN(CCC)CCCCOc1ccc(CN(CC)CC)cc1
pIC50 [1]: 4.86
pIC50 [2]: 4.93
Ratio IC50 [3]: 1.17

CCN(CC)Cc1ccc(OCCCCN2CCCCC2)cc1
pIC50 [1]: 5.17
pIC50 [2]: 6.15
Ratio IC50 [3]: 9.4

CCN(CC)CCCCCCOc1ccc(CN(CC)CC)cc1
pIC50 [1]: 6.02
pIC50 [2]: 5.78
Ratio IC50 [3]: 0.58

CCCN(CCC)CCCCCOc1ccc(CN(CC)CC)cc1
pIC50 [1]: 5.25
pIC50 [2]: 5.75
Ratio IC50 [3]: 3.13

CCN(CC)Cc1ccc(OCCCCN2CCCC2)cc1
pIC50 [1]: 5.47
pIC50 [2]: 5.85
Ratio IC50 [3]: 2.44

CCN1CCN(CCCCCCCCOc2ccc(CN(CC)CC)cc2)CC1
pIC50 [1]: 7.11
pIC50 [2]: 7.85
Ratio IC50 [3]: 5.38

CCCN(CCC)CCCCCCOc1ccc(CN(CC)CC)cc1
pIC50 [1]: 5.67
pIC50 [2]: 5.87
Ratio IC50 [3]: 1.61

CCN(CC)Cc1ccc(OCCCCCN2CCCC2)cc1
pIC50 [1]: 6.30
pIC50 [2]: 5.81
Ratio IC50 [3]: 0.32

CCCCN(CCCC)CCCCOc1ccc(CN(CC)CC)cc1
pIC50 [1]: 4.99
pIC50 [2]: 5.60
Ratio IC50 [3]: 4.01

CCCN(CCC)CCCCCCCCCCOc1ccc(CN(CC)CC)cc1
pIC50 [1]: 6.47
pIC50 [2]: 7.59
Ratio IC50 [3]: 13.1

CCN1CCN(CCCCCOc2ccc(CN(CC)CC)cc2)CC1
pIC50 [1]: 5.75
pIC50 [2]: 5.51
Ratio IC50 [3]: 0.57

CCN(CC)Cc1ccc(OCCCCCCCCCCN2CCCC2)cc1
pIC50 [1]: 6.52
pIC50 [2]: 7.17
Ratio IC50 [3]: 4.41

CCCCN(CCCC)CCCCCCOc1ccc(CN(CC)CC)cc1
pIC50 [1]: 6.17
pIC50 [2]: 6.64
Ratio IC50 [3]: 2.92

CCN1CCN(CCCCCCOc2ccc(CN(CC)CC)cc2)CC1
pIC50 [1]: 5.79
pIC50 [2]: 5.66
Ratio IC50 [3]: 0.74

CCN(CC)Cc1ccc(OCCCCCCN2CCCC2)cc1
pIC50 [1]: 6.36
pIC50 [2]: 5.89
Ratio IC50 [3]: 0.34

CCN(CC)Cc1ccc(OCCCCCN2CCN(C)CC2)cc1
pIC50 [1]: 5.61
pIC50 [2]: 5.03
Ratio IC50 [3]: 0.27

CCN(CC)Cc1ccc(OCCN2CCN(C)CC2)cc1
pIC50 [1]: 4.94
pIC50 [2]: 4.69
Ratio IC50 [3]: 0.56

CCN(CC)Cc1ccc(OCCCCCCCCN2CCCC2)cc1
pIC50 [1]: 7.08
pIC50 [2]: 7.82
Ratio IC50 [3]: 5.42

CCCCN(CCCC)CCCCCCCCOc1ccc(CN(CC)CC)cc1
pIC50 [1]: 6.85
pIC50 [2]: 7.77
Ratio IC50 [3]: 8.45

CCN(CC)Cc1ccc(OCCN2CCCCC2)cc1
pIC50 [1]: 4.86
pIC50 [2]: 5.00
Ratio IC50 [3]: 1.35

CCN(CC)Cc1ccc(OCCCCCCCCCCN2CCN(C)CC2)cc1
pIC50 [1]: 6.27
pIC50 [2]: 7.48
Ratio IC50 [3]: 16.5

CCCCN(CCCC)CCCCCOc1ccc(CN(CC)CC)cc1
pIC50 [1]: 5.61
pIC50 [2]: 5.72
Ratio IC50 [3]: 1.29

CCN(CC)Cc1ccc(OCCCCCCCCN2CCN(C)CC2)cc1
pIC50 [1]: 6.68
pIC50 [2]: 7.96
Ratio IC50 [3]: 18.6

CCCN(CCC)CCCCCCCCOc1ccc(CN(CC)CC)cc1
pIC50 [1]: 6.77
pIC50 [2]: 8.04
Ratio IC50 [3]: 18.8

CCN(CC)CCCCCCCCOc1ccc(CN(CC)CC)cc1
pIC50 [1]: 6.85
pIC50 [2]: 7.32
Ratio IC50 [3]: 2.99

CCN(CC)Cc1ccc(OCCCCN2CCN(C)CC2)cc1
pIC50 [1]: 5.25
pIC50 [2]: 5.01
Ratio IC50 [3]: 0.57

CCN(CC)CCCCCOc1ccc(CN(CC)CC)cc1
pIC50 [1]: 5.08
pIC50 [2]: 5.35
Ratio IC50 [3]: 1.89

CCN(CC)Cc1ccc(OCCCCCCCCN2CCCCC2)cc1
pIC50 [1]: 7.04
pIC50 [2]: 8.14
inhibition [4]: Active
Ratio IC50 [3]: 12.5
Activity [5]: Active

CCN(CC)Cc1ccc(OCCCCCN2CCCCC2)cc1
pIC50 [1]: 5.37
pIC50 [2]: 6.17
Ratio IC50 [3]: 6.44

CCN(CC)Cc1ccc(OCCCCCCCCCCN2CCCCC2)cc1
pIC50 [1]: 6.22
pIC50 [2]: 7.11
Ratio IC50 [3]: 7.66

CCN(CC)Cc1ccc(OCCCCCCN2CCCCC2)cc1
pIC50 [1]: 6.05
pIC50 [2]: 5.86
Ratio IC50 [3]: 0.65
